From ChEMBL document CHEMBL5223087, “First-in-Class Cyclic Temporin L Analogue: Design, Synthesis, and Antimicrobial Assessment” (J Med Chem, 2021)
Converted amounts (≈) assume the structure as drawn. The source made the active and inactive calls. The rule behind the calls is not given here. Bridge positions count the residues as written; N and C are the ends. Square brackets hold non-standard residues; d marks the D form. Peptide text beside a SMILES is read from it.

Experiments:
Escherichia coli = test: Antimicrobial activity against Escherichia coli ATCC 25922 assessed as reduction in bacterial growth incubated for 16 to 18 hrs by microdilution susceptibility test; assay type: functional; conditions: time 16-18 hrs
Method in brief: (§1)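 Broth microdilution in Mueller–Hinton broth. Mid-log bacteria at 1 × 10⁶ CFU/mL final, peptide twofold serial dilutions 100 to 0.78 μM final. Incubated 16–18 h at 37 °C. MIC taken as the lowest concentration giving total (100%) growth inhibition.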

Pseudomonas aeruginosa = test: Antimicrobial activity against Pseudomonas aeruginosa ATCC 27853 assessed as reduction in bacterial growth incubated for 16 to 18 hrs by microdilution susceptibility test; assay type: functional; conditions: time 16-18 hrs; method in brief: as §1
HaCaT [1] = test: Cytotoxicity against human HaCaT cells assessed as reduction in cell viability at 25 uM measured after 2 hrs by MTT assay; assay type: toxicity, cell-based
Method in brief: (§2)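 HaCaT keratinocytes seeded at 4 × 10⁴/well in DMEM with 4 mM glutamine and 2% FBS, no antibiotics, overnight at 37 °C, 5% CO2. Medium replaced with peptide-containing DMEMg for 2 or 24 h. MTT 0.5 mg/mL in Hank's buffer 4 h, formazan dissolved in acidified isopropanol, A570. Viability as % of untreated cells; mean of three independent experiments ± SEM.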

HaCaT [2] = test: Cytotoxicity against human HaCaT cells assessed as reduction in cell viability at 50 uM measured after 2 hrs by MTT assay; assay type: toxicity, cell-based; method in brief: as §2
HaCaT [3] = test: Cytotoxicity against human HaCaT cells assessed as reduction in cell viability at 50 uM measured after 24 hrs by MTT assay; assay type: toxicity, cell-based; method in brief: as §2
[4] = Membrano-lytic effect in bacterial inner membrane mimic DOPG/CL (58:42) large unilamellar vesicles at 50 uM by varian cary eclipse fluorescence spectrometry analysis; assay type: cell membranes
[5] = Membrano-lytic effect in bacterial inner membrane mimic DOPE/DOPG/CL (63:23:12) large unilamellar vesicles at 5 to 50 uM by varian cary eclipse fluorescence spectrometry analysis; assay type: cell membranes; conditions: dose 5-50 µM
[6] = Membrano-lytic effect in bacterial inner membrane mimic DOPE/DOPG/CL (63:23:12) large unilamellar vesicles at 10 uM by varian cary eclipse fluorescence spectrometry analysis; assay type: cell membranes
[7] = Disaggregation property of compound in LPS at 20 uM after 1 hr by Tht fluorescence based assay; assay type: physicochemical
Method in brief: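 Peptide 20 μM incubated 1 h with LPS 1 mg/mL and ThT 25 μM. Aggregation read as ThT emission at 482 nm, excitation 450 nm. ThT alone and peptide alone served as controls.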

HaCaT [8] = test: Cytotoxicity against human HaCaT cells assessed as reduction in cell viability at 3.125 to 100 uM measured after 2 to 24 hrs by MTT assay; assay type: toxicity, cell-based; conditions: dose lower 3.125 µM, time lower 2 hrs, dose upper 100 µM, time upper 24 hrs; method in brief: as §2
Staphylococcus aureus [9] = test: Antimicrobial activity against MRSA-resistant Staphylococcus aureus ATCC 43300 assessed as reduction in colony formation at 12.5 uM incubated for 30 min by time kill assay; assay type: functional, organism-based
Staphylococcus aureus [10] = test: Antimicrobial activity against MRSA-resistant Staphylococcus aureus ATCC 43300 assessed as reduction in colony formation at 12.5 uM incubated for 24 hrs by time kill assay; assay type: functional, organism-based
Serum = test: Proteolytic stability in human serum incubated for 0.25 to 12 hrs by RP-UHPLC analysis; assay type: ADME, cell-free; conditions: time 0.25-12 hrs
[11] = Membrano-lytic effect in bacterial inner membrane mimic DOPG/CL (58:42) large unilamellar vesicles at 30 uM by varian cary eclipse fluorescence spectrometry analysis; assay type: cell membranes
[12] = Induction of DOPG/CL (58:42) large unilamellar vesicles membrane fluidity at 5 uM (reference value: -0.32)
Method in brief: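 LUVs of DOPG/CL 58/42 prepared by extrusion (0.1 μm), Laurdan 1 μM incorporated, hydrated in PBS pH 7.4; lipid 100 μM final. Peptide added at 5 or 30 μM; spectra recorded after 10 min at 25 °C. Fluidity expressed as GP = (I440 − I490)/(I440 + I490).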

[13] = Induction of membrane leakage in DOPG/CL (58:42) large unilamellar vesicles at 5 to 50 uM incubated for 10 mins; conditions: dose 5-50 µM
Method in brief: (§3)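 Free probe removed by Sephadex G-50 gel filtration. Peptide added at 5–50 μM. ANTS dequenching followed 10 min (excitation 385 nm, emission 512 nm). Leakage normalised to Triton X-100 maximum.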

[14] = Induction of membrane leakage in DOPE/DOPG/CL (63:23:12) large unilamellar vesicles at 5 to 50 uM incubated for 10 mins; conditions: dose 5-50 µM; method in brief: as §3
[15] = Induction of DOPG/CL (58:42) large unilamellar vesicles membrane fluidity at 5 uM (reference value: -0.32)

MIC (Escherichia coli) [µM] | MIC (Pseudomonas aeruginosa) [µM] | Activity [4] | SMILES | Activity (HaCaT [1]) [%] | Activity (HaCaT [2]) [%] | Activity (HaCaT [3]) [%] | Activity [5] | Activity [6] | Activity [7] | Activity (HaCaT [8]) | Activity (Staphylococcus aureus [9]) | Activity (Staphylococcus aureus [10]) | Stability (Serum) | Activity [11] | Activity [12] | Activity [13] | Activity [14] | Activity [15]
> 100 | > 100 | Active | CC[C@H](C)[C@H](NC(=O)[C@H](CCCNC(=N)N)NC(=O)[C@@H]1CCCCn2cc(nn2)C[C@H](NC(=O)[C@H](Cc2ccccc2)NC(=O)[C@H](Cc2c[nH]c3ccccc23)NC(=O)[C@@H]2CCCN2C(=O)[C@@H](NC(=O)[C@@H](N)Cc2ccccc2)C(C)C)C(=O)N[C@@H](CCCCN)C(=O)N[C@@H](Cc2ccccc2)C(=O)N[C@@H](CC(C)C)C(=O)N1)C(=O)N[C@@H](CC(C)C)C(N)=O | 60 | < 40 | < 20 | Active | Active | Active | – | – | – | – | – | – | – | – | –
25 (≈ 42.6 µg/mL) | > 100 | – | CC[C@H](C)[C@H](NC(=O)[C@H](CCCNC(=N)N)NC(=O)[C@@H]1CCCCNC(=O)CC[C@H](NC(=O)[C@H](Cc2ccccc2)NC(=O)[C@H](Cc2c[nH]c3ccccc23)NC(=O)[C@@H]2CCCN2C(=O)[C@@H](NC(=O)[C@@H](N)Cc2ccccc2)C(C)C)C(=O)N[C@@H](CCCCN)C(=O)N[C@@H](Cc2ccccc2)C(=O)N[C@H](CC(C)C)C(=O)N1)C(=O)N[C@@H](CC(C)C)C(N)=O (H-FVPWFEKF[dL]KRIL-NH2; lactam 6-10) | 60 | < 40 | < 20 | – | – | – | – | – | – | – | – | – | – | – | –

SMILES | MIC (Escherichia coli) [µM] | MIC (Pseudomonas aeruginosa) [µM] | Activity [4] | Activity (HaCaT [1]) [%] | Activity (HaCaT [2]) [%] | Activity (HaCaT [3]) [%] | Activity [5] | Activity [6] | Activity [7] | Activity (HaCaT [8]) | Activity (Staphylococcus aureus [9]) | Activity (Staphylococcus aureus [10]) | Stability (Serum) | Activity [11] | Activity [12] | Activity [13] | Activity [14] | Activity [15]
CC[C@H](C)[C@H](NC(=O)[C@H](CCCNC(=N)N)NC(=O)[C@@H]1CCC(=O)NCCCC[C@H](NC(=O)[C@H](Cc2ccccc2)NC(=O)[C@H](Cc2c[nH]c3ccccc23)NC(=O)[C@@H]2CCCN2C(=O)[C@@H](NC(=O)[C@@H](N)Cc2ccccc2)C(C)C)C(=O)N[C@@H](CCCCN)C(=O)N[C@@H](Cc2ccccc2)C(=O)N[C@H](CC(C)C)C(=O)N1)C(=O)N[C@@H](CC(C)C)C(N)=O (H-FVPWFKKF[dL]ERIL-NH2; lactam 6-10) | – | 100 (≈ 170 µg/mL) | – | – | – | – | Active | Active | Not Active | Toxic | Active | Active | Stable | Active | -0.23 | Active | Active | -0.23
